Assay results taken from ChEMBL document CHEMBL1134661, “N-Benzylpolyamines as vectors of boron and fluorine for cancer therapy and imaging: synthesis and biological evaluation” (J Med Chem, 2001).
Where “and” joins values, the source holds several entries; their conditions need not be identical. Identical values can stand only once.

Columns and labels:
[1] = target: Nucleic Acid; test: (§1) DNA binding affinity (conc to decrease the fluorescence of the ethidium bromide-DNA complex by 50%); assay type: nucleic-acid assay, Bos taurus
[2] = test system: 3LL cell line; test: Effect on the growth of 3LL cells by DFMO pretreatment at 48 hr incubation; assay type: functional, cell-based; conditions: Mus musculus
How it was run: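 3LL cells given 5 mM DFMO 24 h after seeding for a 24 h preincubation, then 48 h with spermidine or derivative; MTT readout; growth expressed relative to cells treated with DFMO only; mean ± SEM.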

[3] = test system: 3LL cell line; test: Effect on the growth of 3LL cells was evaluated using an MTT assay at 72 hour incubation; assay type: functional, cell-based; conditions: Mus musculus
[4] = test system: 3LL cell line; test: Effect on the growth of 3LL cells was evaluated using an MTT assay at 48 hour incubation; assay type: functional, cell-based; conditions: Mus musculus
[5] = test system: CHO-MG; test: Compound was tested for accumulation in CHO-MG cells by HPLC at 50 uM dose; assay type: functional, Cricetulus griseus
How it was run: (§2)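 CHO or polyamine-transport-deficient CHO-MG cells (proline 2 µg/mL added for CHO-MG), RPMI 1640 with 10% FCS, 37 °C, 5% CO2; seeded at 5 × 10⁴ cells/mL, derivative added 24 h later for 24 h; trypsin/EDTA harvest, three PBS washes, sonication in 0.2 N perchloric acid; derivative measured by ion-pair reversed-phase HPLC with o-phthalaldehyde/N-acetylcysteine fluorescence; per mg protein (Folin); mean ± SD.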

[6] = test system: 3LL cell line; test: spermine levels in 3LL cells after the treatment of 50 uM of Compound; assay type: functional, cell-based; conditions: Mus musculus
How it was run: (§3)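 3LL cells incubated 24 h with derivative, some after 24 h pretreatment with 5 mM DFMO; perchloric acid extracts analyzed for putrescine, spermidine and spermine by ion-pair reversed-phase HPLC with o-phthalaldehyde post-column fluorescence, normalized to protein (Folin); mean ± SD.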

[7] = test system: 3LL cell line; test: accumulation of compound in 3LL cells was measured with DFMO by HPLC at 50 uM dose; assay type: functional, Mus musculus
How it was run: (§4)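 3LL cells exposed 24 h to derivative, BSH or BPA, with or without prior 24 h incubation with 5 mM DFMO; intracellular drug measured by ion-pair reversed-phase HPLC with o-phthalaldehyde fluorescence, or cellular boron by ICP-AES, per mg protein; mean ± SD; Student's t-test, p < 0.01.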

[8] = test system: 3LL cell line; test: accumulation of compound in 3LL cells was measured without DFMO by HPLC at 50 uM dose; assay type: functional, Mus musculus; how it was run: as §4
[9] = test system: CHO; test: Compound was tested for accumulation in CHO cells by HPLC at 50 uM dose; assay type: functional, Cricetulus griseus; how it was run: as §2
[10] = test system: 3LL cell line; test: spermidine levels in 3LL cells after the treatment of 50 uM of Compound; assay type: functional, cell-based; conditions: Mus musculus; how it was run: as §3
[11] = test system: 3LL cell line; test: accumulation of compound in 3LL cells was measured without DFMO by HPLC at 250 uM dose; assay type: functional, Mus musculus; how it was run: as §4
[12] = Compound was tested for accumulation of (50 uM) boronated polyamines in rat C6 glioblastoma cells; assay type: functional
How it was run: (§5)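 Rat C6, human U251 glioblastoma or murine B16 melanoma cells exposed 24 h to 50 µM boron-containing derivative, either directly or after 24 h preincubation with 5 mM DFMO; washed cells sonicated in 0.2 N perchloric acid, derivative quantified by ion-pair reversed-phase HPLC with o-phthalaldehyde fluorescence detection, normalized to protein; mean ± SD.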

[13] = target: Nucleic Acid; test: as §1; assay type: nucleic-acid assay
[14] = test system: 3LL cell line; test: accumulation of compound in 3LL cells was measured without DFMO by ICP-AES at 50 uM dose; assay type: functional, Mus musculus; how it was run: as §4
[15] = test system: CHO-MG; test: Compound was tested for accumulation in CHO-MG cells by HPLC at 250 uM dose; assay type: functional, Cricetulus griseus; how it was run: as §2
[16] = test system: U-251; test: Compound was tested for accumulation of (50 uM) boronated polyamines in human U251 glioblastoma cells; assay type: functional; how it was run: as §5
[17] = test system: 3LL cell line; test: accumulation of compound in 3LL cells was measured with DFMO by ICP-AES at 50 uM dose; assay type: functional, Mus musculus; how it was run: as §4
[18] = test system: CHO; test: Compound was tested for accumulation in CHO cells by HPLC at 250 uM dose; assay type: functional, Cricetulus griseus; how it was run: as §2
[19] = test system: 3LL cell line; test: accumulation of compound in 3LL cells was measured with DFMO by HPLC at 250 uM dose; assay type: functional, Mus musculus; how it was run: as §4
[20] = Compound was tested for accumulation of (50 uM) boronated polyamines in murine B16 melanoma cells; assay type: functional; how it was run: as §5
[21] = test system: 3LL cell line; test: accumulation of compound in 3LL cells was measured with DFMO by HPLC at 10 uM dose; assay type: functional, Mus musculus; how it was run: as §4
[22] = test system: 3LL cell line; test: spermidine levels in 3LL cells after the treatment of 250 uM of Compound; assay type: functional, cell-based; conditions: Mus musculus; how it was run: as §3
[23] = test system: 3LL cell line; test: spermine levels in 3LL cells after the treatment of 250 uM of Compound; assay type: functional, cell-based; conditions: Mus musculus; how it was run: as §3
[24] = test system: 3LL cell line; test: accumulation of compound in 3LL cells was measured without DFMO by HPLC at 10 uM dose; assay type: functional, Mus musculus; how it was run: as §4
[25] = test system: 3LL cell line; test: spermine levels in 3LL cells after the treatment of 1 uM of Compound; assay type: functional, cell-based; conditions: Mus musculus; how it was run: as §3
[26] = test system: 3LL cell line; test: accumulation of compound in 3LL cells was measured with DFMO by HPLC at 1 uM dose; assay type: functional, Mus musculus; how it was run: as §4
[27] = test system: CHO; test: Compound was tested for accumulation in CHO cells by HPLC at 10 uM dose; assay type: functional, Cricetulus griseus; how it was run: as §2
[28] = test system: 3LL cell line; test: accumulation of compound in 3LL cells was measured without DFMO by HPLC at 1 uM dose; assay type: functional, Mus musculus; how it was run: as §4
[29] = test system: 3LL cell line; test: putrescine levels in 3LL cells after the treatment of 250 uM of Compound; assay type: functional, cell-based; conditions: Mus musculus; how it was run: as §3
[30] = Compound was tested for accumulation of (50 uM) boronated polyamines in murine B16 melanoma cells ncubated with 5 mM DFMO; assay type: functional; how it was run: as §5
[31] = Compound was tested for accumulation of (50 uM) boronated polyamines in rat C6 glioblastoma cells incubated with 5 mM DFMO; assay type: functional; how it was run: as §5
[32] = test system: U-251; test: Compound was tested for accumulation of (50 uM) boronated polyamines in human U251 glioblastoma cells incubated with 5 mM DFMO; assay type: functional; how it was run: as §5
[33] = test system: 3LL cell line; test: spermine levels in 3LL cells after the treatment of 10 uM of Compound; assay type: functional, cell-based; conditions: Mus musculus; how it was run: as §3

Compound | IC50 [1] [µM] | IC50 [2] [µM] | IC50 [3] [µM] | IC50 [4] [µM] | Level (nM (mg of protein)-1) [6] | Activity [7] | Activity [8] [nmol/mg protein] | Accumulation [9] | Level (nM (mg of protein)-1) [10] | Activity [24] | also measured
Cl.NCCCCNCc1ccc(F)cc1 | > 3000 | > 10 | 468 | 568 | 11 | 1.31 nM (mg of protein)-1 | 0.55 | 0.9 nM (mg of protein)-1 | 0.92 | – | Accumulation [5]: 0.45 nM (mg of protein)-1
CC1(C)COB(c2ccc(CN(CCCN)CCCCN)cc2)OC1.Cl | – | > 10 | > 1000 | > 1000 | 7.4 | 0.98 nM (mg of protein)-1 | 2.6 | – | 8.92 | – | Activity [11]: 3.35 nM (mg of protein)-1; Accumulation [12]: 2.92 nM (mg of protein)-1 and 2.5 nM (mg of protein)-1; IC50 [13]: 102 µM; Activity [14]: 3.46 nM (mg of protein)-1; Accumulation [15]: 3.84 nM (mg of protein)-1; Accumulation [16]: 2.12 nM (mg of protein)-1 and 1.79 nM (mg of protein)-1; Activity [17]: 1.83 nM (mg of protein)-1; Accumulation [18]: 5.05 nM (mg of protein)-1; Activity [19]: 2.55 nM (mg of protein)-1; Accumulation [20]: 0.92 nM (mg of protein)-1 and 0.45 nM (mg of protein)-1
Cl.NCCCCN(CCCN)Cc1ccccc1 | 310 | > 100 | > 1000 | > 1000 | – | 6.92 nM (mg of protein)-1 | 4.92 | – | – | 2.59 nM (mg of protein)-1 | Activity [11]: 6.11 nM (mg of protein)-1; Activity [21]: 5.52 nM (mg of protein)-1; Level (nM (mg of protein)-1) [22]: 4.15; Level (nM (mg of protein)-1) [23]: 8.64; Accumulation [15]: 5.55 nM (mg of protein)-1; Accumulation [18]: 13.64 nM (mg of protein)-1; Activity [19]: 5.46 nM (mg of protein)-1
CC1(C)COB(c2cccc(CN(CCCN)CCCCN)c2)OC1.Cl | – | – | – | – | – | – | – | – | – | – | Activity [11]: 4.52 nM (mg of protein)-1; Accumulation [15]: 3.71 nM (mg of protein)-1; Accumulation [18]: 5.65 nM (mg of protein)-1; Activity [19]: 3.93 nM (mg of protein)-1
Cl.NCCCCNCCCNCc1ccc(F)cc1 | 341 | 0.5 | 2.3 | 4.7 | – | – | – | – | – | 12.87 nM (mg of protein)-1 | Level (nM (mg of protein)-1) [25]: 8.25; Activity [26]: 12.19 nM (mg of protein)-1; Accumulation [27]: 9.4 nM (mg of protein)-1; Activity [28]: 5.51 nM (mg of protein)-1
Cl.NCCCCNCCCNCc1ccc(B(O)O)cc1 | 37 | > 1 | 400 | 824 | 7.25 | 4.18 nM (mg of protein)-1 | – | 4.78 nM (mg of protein)-1 | 0.14 | – | Activity [12]: 1.63 nM (mg of protein)-1; Activity [14]: 2.7 nM (mg of protein)-1; Accumulation [16]: 1.65 nM (mg of protein)-1; Activity [17]: 5.68 nM (mg of protein)-1; Drug [8]: 2.01 nM (mg of protein)-1; Accumulation [20]: 4.75 nM (mg of protein)-1 and 9.26 nM (mg of protein)-1
Cl.NCCCCNCc1ccc(B(O)O)cc1 | 1380 | > 50 | > 1000 | > 1000 | 7.52 | 8.44 nM (mg of protein)-1 | 1.32 | 5.76 nM (mg of protein)-1 | 1.07 | 0.52 nM (mg of protein)-1 | Activity [12]: 0.09 nM (mg of protein)-1; Activity [21]: 3.37 nM (mg of protein)-1; Level (nM (mg of protein)-1) [29]: 1.31; Level (nM (mg of protein)-1) [22]: 2.28; Level (nM (mg of protein)-1) [23]: 7.66; Accumulation [30]: 20.41 nM (mg of protein)-1; Accumulation [5]: 0.51 nM (mg of protein)-1; Activity [14]: 1.29 nM (mg of protein)-1; Accumulation [16]: 0.21 nM (mg of protein)-1; Accumulation [31]: 0.41 nM (mg of protein)-1; Activity [17]: 6.73 nM (mg of protein)-1; Accumulation [32]: 0.22 nM (mg of protein)-1; Accumulation [20]: 5.77 nM (mg of protein)-1
NCCCCNCCCN [SPERMIDINE] | 98 | – | – | – | – | – | – | – | – | – | –
Cl.NCCCCNCc1ccccc1 | 3110 | > 50 | 604 | 993 | 5.79 | 1.03 nM (mg of protein)-1 | 0.34 | 0.4 nM (mg of protein)-1 | 0.89 | – | Accumulation [5]: 0.1 nM (mg of protein)-1
NCCCCN [PUTRESCINE] | > 11000 | – | – | – | – | – | – | – | – | – | –
Cl.NCCCCNCCCNCc1ccccc1 | 107 | 11.9 | 9.3 | 31 | – | – | – | 17.58 nM (mg of protein)-1 | – | 9 nM (mg of protein)-1 | Activity [21]: 23.67 nM (mg of protein)-1; Level (nM (mg of protein)-1) [33]: 7.23
